The species entered for one test is Rattus norvegicus. Description: Cyclic AMP accumulation in Rat brain cerebral cortical slices by the compound, activity expressed as % conversion. Type of test: functional. The method in brief:
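Rat cerebral cortical slices were used for cAMP accumulation. cAMP was isolated by double-column chromatography. Values are means of two experiments, each run in duplicate.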

Test [1] concerns the target T1, GABA-A receptor; anion channel (Rattus norvegicus) (UniProt O09028+P15431+P18506+P18508+P19969+P20236+P23574+P23576+P28471+P28473+P30191+P62813+P63079+P63138+Q91ZM7+Q9ES14). Nature of the test: Displacement of [35S]TBPS from GABA-A receptor of rat brain membranes. Type of test: cell membranes. Also noted: concentration or dose not given beside the values. The following applies: Membrane. The essentials:
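[35S]TBPS binding assay with nonspecific binding defined by 10 µM unlabelled TBPS. Values are means of two experiments, each in duplicate.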

Test [2] has as its target T1, GABA-A receptor; anion channel (Rattus norvegicus). The following applies: Brain, Brain membranes.
Test [3] has the same target. Nature of the test: Displacement of [3H]diazepam binding in rat brain membranes. It counts as cell membranes. Also noted: unit not given here. The method in brief: (§1)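 [3H]Diazepam binding, alone and GABA-activated, was measured in brain membranes. Nonspecific binding was taken with 1 µM unlabelled diazepam. Values are means of two experiments, each in duplicate.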
A general note: Loss of bound radioactivity is the signal in a displacement assay; it reports binding, not function.

Test [4] deals with GABA B receptor (Rattus norvegicus) (UniProt Q9Z0U4+O88871). Nature of the test: Displacement of [3H]-GABA from Gamma-aminobutyric acid type B receptor in rat brain membranes. It counts as cell membranes. Also noted: concentration or dose not given beside the values. The method in brief:
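GABA-B binding: rat brain membranes were incubated with [3H]GABA plus 40 µM isoguvacine to block GABA-A sites. Nonspecific binding was defined with 100 µM baclofen. Values are means of three experiments, each in duplicate; standard errors were below 20%.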

Test [5] addresses T1, GABA-A receptor; anion channel (Rattus norvegicus). Description: Displacement of [3H]-GABA from Gamma-aminobutyric acid A receptor in rat brain membranes. It counts as cell membranes. Also noted: concentration or dose not given beside the values. The essentials: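 GABA-A binding used [3H]GABA as ligand, with nonspecific binding taken in 1 mM unlabelled GABA. Values are means of three experiments, each in duplicate; standard error of the means was below 10%.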

The target is the same in test [6]. The following applies: Brain, Brain membranes. The source holds these as a separate data set.
The test system of test [7] is Mus musculus. Nature of the test: Convulsant effect on ICV administration in mice at 100 ug. It counts as functional. The method in brief:
(§2)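 Mice under halothane anaesthesia got a 4 µL injection into the left ventricle at 25, 50 or 100 µg, with saline controls. Mice sat in a 1-L beaker and were watched for seizures from 2 min after injection, and for behaviour over 40 min. A seizure counted when tonic-clonic convulsions occurred and the mouse fell on its flank. Read-out: mice convulsing/mice tested, and seizure duration in min (mean ± SEM).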

For test [8], the system named is Mus musculus. Nature of the test: Convulsant effect on ICV administration in mice at 50 ug. It counts as functional. The essentials: as §2
The subject of test [9] is Mus musculus. Nature of the test: Convulsant effect on ICV administration in mice at 100microg, 5/5 mice affected. Type of test: functional. The method in brief:
as §2

The test system of test [10] is Mus musculus. Description: Convulsant effect on ICV administration in mice at 25microg, 0/5 mice affected. It counts as functional. The essentials: as §2
Test [11] relates to Mus musculus. Nature of the test: Convulsant effect on ICV administration in mice at 50microg, 5/5 mice affected. Type of test: functional. The essentials: as §2
For test [12], the species on record is Mus musculus. Description: Reversal of convulsant effect by Diazepam pretreatment at 100 ug ICV dose, 5/5 mice affected. It counts as functional.
Test [13] has as its system Mus musculus. Nature of the test: Reversal of convulsant effect by Diazepam pretreatment (10 mg/kg) at 100 ug ICV dose, 0/5 mice affected. It counts as functional.
Test [14] relates to Mus musculus. Nature of the test: Reversal of convulsant effect by Diazepam pretreatment (2 mg/kg) at 100 ug ICV dose, 5/5 mice affected. Type of test: functional.
Test [15] has as its system Mus musculus. Description: Reversal of convulsant effect by Diazepam pretreatment (5 mg/kg) at 100 ug ICV dose, 4/4 mice affected. It counts as functional.
The target in test [16] is T1, GABA-A receptor; anion channel (Rattus norvegicus). Description: Displacement of GABA activated [3H]diazepam binding in rat brain membranes. It counts as cell membranes. The method in brief:
as §1

The target of test [17] is GABA transporter (Rattus norvegicus) (UniProt P31647+P23978+P31646+P48056). Description: Inhibition of [3H]GABA uptake from rat brain membranes. It counts as functional, cell membranes. The following applies: Membrane, concentration not given here. The method in brief: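 High-affinity [3H]GABA uptake was measured into rat brain synaptosomes. Values are means of two experiments.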
Chain of GABA transporter (Rattus norvegicus) (P31646 whole entry, looked up): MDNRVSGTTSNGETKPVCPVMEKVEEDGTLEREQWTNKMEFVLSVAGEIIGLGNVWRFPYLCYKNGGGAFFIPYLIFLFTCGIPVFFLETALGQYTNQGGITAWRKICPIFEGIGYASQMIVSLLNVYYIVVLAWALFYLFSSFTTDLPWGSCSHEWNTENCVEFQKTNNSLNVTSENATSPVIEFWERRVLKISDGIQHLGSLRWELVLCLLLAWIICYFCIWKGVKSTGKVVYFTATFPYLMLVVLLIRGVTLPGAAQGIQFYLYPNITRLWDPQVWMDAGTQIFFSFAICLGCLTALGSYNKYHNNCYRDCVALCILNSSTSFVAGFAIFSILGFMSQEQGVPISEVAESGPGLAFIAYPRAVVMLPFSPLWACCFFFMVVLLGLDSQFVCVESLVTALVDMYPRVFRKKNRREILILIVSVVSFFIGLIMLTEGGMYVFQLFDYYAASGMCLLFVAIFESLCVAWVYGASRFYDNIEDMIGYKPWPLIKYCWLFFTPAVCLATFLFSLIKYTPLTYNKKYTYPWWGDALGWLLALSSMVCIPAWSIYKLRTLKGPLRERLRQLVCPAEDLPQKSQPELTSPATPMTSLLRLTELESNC
Chain of GABA transporter (Rattus norvegicus) (P31647 whole entry, looked up): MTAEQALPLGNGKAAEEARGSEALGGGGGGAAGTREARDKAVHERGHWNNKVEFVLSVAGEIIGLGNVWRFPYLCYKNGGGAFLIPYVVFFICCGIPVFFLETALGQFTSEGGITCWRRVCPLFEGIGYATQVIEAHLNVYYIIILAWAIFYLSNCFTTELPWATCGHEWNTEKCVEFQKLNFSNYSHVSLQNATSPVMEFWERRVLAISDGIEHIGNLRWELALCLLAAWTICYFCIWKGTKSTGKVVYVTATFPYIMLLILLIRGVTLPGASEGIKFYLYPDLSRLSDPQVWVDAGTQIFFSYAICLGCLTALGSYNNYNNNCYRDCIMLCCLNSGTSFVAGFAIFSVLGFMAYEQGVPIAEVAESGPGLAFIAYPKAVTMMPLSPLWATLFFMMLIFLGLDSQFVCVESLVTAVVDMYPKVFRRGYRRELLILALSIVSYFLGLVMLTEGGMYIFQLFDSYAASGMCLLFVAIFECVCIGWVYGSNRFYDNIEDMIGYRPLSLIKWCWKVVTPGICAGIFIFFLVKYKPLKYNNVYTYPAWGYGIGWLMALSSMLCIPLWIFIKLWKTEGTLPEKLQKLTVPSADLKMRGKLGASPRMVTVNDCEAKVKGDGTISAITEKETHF
Chain of GABA transporter (Rattus norvegicus) (P48056 whole entry, looked up): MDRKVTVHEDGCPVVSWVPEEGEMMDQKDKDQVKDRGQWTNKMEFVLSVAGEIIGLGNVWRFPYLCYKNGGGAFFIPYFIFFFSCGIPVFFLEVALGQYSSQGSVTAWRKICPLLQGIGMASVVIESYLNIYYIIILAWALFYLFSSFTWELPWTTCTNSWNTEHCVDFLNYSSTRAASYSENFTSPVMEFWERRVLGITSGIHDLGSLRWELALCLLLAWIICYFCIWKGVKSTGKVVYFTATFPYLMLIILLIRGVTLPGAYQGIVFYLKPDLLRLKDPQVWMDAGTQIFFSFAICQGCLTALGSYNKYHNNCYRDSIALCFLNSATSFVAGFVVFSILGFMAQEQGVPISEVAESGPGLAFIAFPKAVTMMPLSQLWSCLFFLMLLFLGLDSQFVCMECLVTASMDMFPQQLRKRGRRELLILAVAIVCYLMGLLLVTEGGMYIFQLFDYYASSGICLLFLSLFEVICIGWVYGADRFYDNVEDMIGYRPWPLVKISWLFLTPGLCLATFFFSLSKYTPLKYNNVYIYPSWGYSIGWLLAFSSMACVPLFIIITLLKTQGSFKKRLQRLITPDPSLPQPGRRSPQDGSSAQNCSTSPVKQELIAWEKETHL

Test [18] concerns the target T1, GABA-A receptor; anion channel (Rattus norvegicus). Nature of the test: Displacement of GABA activated [3H]diazepam binding in rat brain membranes at 100 uM. Type of test: cell membranes. The method in brief:
as §1

Test [19] shares this target. Nature of the test: Displacement of [3H]diazepam binding to rat brain membranes at 100 uM concentration. It counts as cell membranes. The following applies: Membrane. The method in brief:
as §1

Test [20] has as its system Mus musculus. Nature of the test: Convulsant effect on ICV administration in mice at 50microg, 1/6 mice affected. It counts as functional. The method in brief: as §2
Test [21] has as its system Mus musculus. Description: Reversal of convulsant effect by Diazepam pretreatment (10 mg/kg) at 100 ug ICV dose, 0/6 mice affected. Type of test: functional.
Test [22] concerns Mus musculus. Nature of the test: Reversal of convulsant effect by Diazepam pretreatment (2 mg/kg) at 100 ug ICV dose, 4/4 mice affected. It counts as functional.
Test [23] deals with Mus musculus. Description: Reversal of convulsant effect by Diazepam pretreatment (5 mg/kg) at 100 ug ICV dose, 5/5 mice affected. It counts as functional.

The structures appear in SMILES notation.

As a reminder, the inhibition is the drop in the measured response relative to a control, in per cent.

`CC(C)NCC(O)c1ccc(O)c(O)c1.NCC(CC(=O)O)c1ccc(Cl)cc1.O=C(O)C1CCCC2NCCCC21` (stereo not given) displayed a Conversion in the test filed under Rattus norvegicus of 2.65%.
`CC(C)NCC(O)c1ccc(O)c(O)c1.O=C(O)C1CCCC2NCCCC21` (stereo not given) came in with a Conversion in the test filed under Rattus norvegicus of 0.84%.
Regarding `CC(C)NCC(O)c1ccc(O)c(O)c1.NCC(CC(=O)O)c1ccc(Cl)cc1` (stereo not given), the Conversion in the test filed under Rattus norvegicus was determined as 2.56%.
As for `C=C(C)[C@@H]1[C@H]2OC(=O)[C@@H]1[C@]1(O)C[C@H]3O[C@]34C(=O)O[C@H]2[C@]14C`, the Displacement in [1] worked out at 90%.
`CC(C)NCC(O)c1ccc(O)c(O)c1.O=C(O)[C@@H]1CCCC2NCCCC21` (stereo not given) had a Binding affinity (spec bound mg-1) in test [2] of 0.91.
In [3], `CN1C(=O)CN=C(c2ccccc2)c2cc(Cl)ccc21` displayed a Binding affinity (spec bound mg-1) of 29.3.
As to `NCCCC(=O)O`, the Displacement in test [4] and in test [5] was 100% throughout. In test [6], this compound yielded a Binding affinity (spec bound mg-1) of 55.4.
Turning to `O=C(O)[C@@H]1CCCC2NCCCC21` (stereo in doubt; 3) [listing 1 of 2 here], the Duration of seizure in the test with Mus musculus [7] is 26.5 min; in the test on Mus musculus [8], 9.5 min. In addition, the Tonic-clonic seizure was 5 with Mus musculus [9]; 0 in the test with Mus musculus [10]; 5 with Mus musculus [11]; 5 in the test listed under Mus musculus [12]; 0 in the test on Mus musculus [13]; 5 in the test with Mus musculus [14]. In addition, the Tonic-clonic seizure with Mus musculus [15] is 4.
As for `O=C(O)[C@@H]1CCCC2NCCCC21` (stereo in doubt; 3) [listing 2 of 2 here], the Displacement in [4] was below 10%; in test [1], below 5%; in test [5], below 10%. Besides, the Binding affinity (spec bound mg-1) in [16] was 59.1; in test [3], 28.8. The inhibition in test [17] was below 5%.
For `CC(C)NCC(O)c1ccc(O)c(O)c1.NCC(CC(=O)O)c1ccc(Cl)cc1.O=C(O)[C@@H]1CCCC2NCCCC21` (stereo in doubt; form 1), in the test listed under Rattus norvegicus, the Conversion was determined as 2.59%.
On to `O=C(O)[C@@H]1CCCC2NCCCC21` (stereo in doubt; form 1), for which the Displacement in test [4] was below 10%; in test [1], below 5%; in [5], below 10%. In addition, the values for the Binding affinity (spec bound mg-1) in test [18] and in [19] were 55.3 and 31.9, respectively. Moreover, the inhibition in test [17] is below 5%.
For the compound `CC(C)NCC(O)c1ccc(O)c(O)c1.O=C(O)[C@@H]1CCCC2NCCCC21` (stereo in doubt; form 2), the Conversion in the test listed under Rattus norvegicus turned out to be 0.86%.
On to `O=C(O)[C@@H]1CCCC2NCCCC21` (stereo in doubt; form 2), for which the Displacement in test [4] was below 10%; in [1] it was below 5%; in test [5], below 10%. Besides, the Binding affinity (spec bound mg-1) in [16] came to 59.4; in test [3], 32. In test [17], this compound displayed an inhibition of 15%.
In the test filed under Rattus norvegicus, `CC(C)NCC(O)c1ccc(O)c(O)c1.NCC(CC(=O)O)c1ccc(Cl)cc1.O=C(O)[C@@H]1CCCC2NCCCC21` (stereo in doubt; form 3) gave a Conversion of 2.81%.
The same measure, in the same setting: for `CC(C)NCC(O)c1ccc(O)c(O)c1.NCC(CC(=O)O)c1ccc(Cl)cc1.O=C(O)[C@@H]1CCCC2NCCCC21` (stereo in doubt; form 4) the value was 2.63%; for `CC(C)NCC(O)c1ccc(O)c(O)c1.O=C(O)[C@@H]1CCCC2NCCCC21` (stereo in doubt; form 5), 0.8%.
Take `O=C(O)C1CCCC2NCCCC21` (trans isomer): the figures for the Displacement in test [4], in [1] and in test [5] were 38%, below 5% and 43%, respectively. The Binding affinity (spec bound mg-1) in [16] is 65.5; in [3], 35. Besides, the Duration of seizure amounted to 11.7 min in the test with Mus musculus [7] and 0.8 min in the test on Mus musculus [8]. Further, the Tonic-clonic seizure is reported as 5 in the test on Mus musculus [9]; 0 with Mus musculus [10]; 1 in the test with Mus musculus [20]; 5 in the test filed under Mus musculus [12]; 0 with Mus musculus [21]; 4 in the test on Mus musculus [22]. Besides, the Tonic-clonic seizure with Mus musculus [23] is 5. Further, in [17], the inhibition was below 5%.
In the case of `NCC(CC(=O)O)c1ccc(Cl)cc1` (stereo not given) [BACLOFEN], the figures for the Displacement in test [4] and in test [5] were 100% and 15%, respectively. Besides, in the test filed under Rattus norvegicus, the Conversion is 0.2%.
In turn, `CC(C)NCC(O)c1ccc(O)c(O)c1` (stereo not given) [ISOPROTERENOL] showed a Conversion in the test filed under Rattus norvegicus of 0.84%.

The values above are taken from ChEMBL document CHEMBL1123198, “Stereoselective syntheses of the trans-decahydroquinoline-5-carboxylic acid epimers. Diastereomeric zwitterionic probes of gamma-aminobutyric acid related biological properties in vitro and in vivo” (1986).
